From ChEMBL document CHEMBL1147655, “Design and synthesis of 8-octyl-benzolactam-V9, a selective activator for protein kinase C epsilon and eta” (J Med Chem, 2006) come the findings set out here.

Bounds are passed on as bounds.

Assay [1] deals with T1, Protein kinase C beta type (Homo sapiens, UniProt P05771). Briefly: Induction of GFP-tagged PKC beta translocation in HeLa cells measured as ratio of fluorescence intensity in plasma membrane to cytosol at 1 uM. It is filed as cell-based. The procedure, abridged: (§1)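 HeLa cells transfected with GFP-fused PKC isozyme, cultured 16-48 h, then medium switched to HEPES buffer (135 mM NaCl, 5.4 mM KCl, 1 mM MgCl2, 1.8 mM CaCl2, 5 mM HEPES, 10 mM glucose, pH 7.3). Compound added at stated final concentration, 37 °C; confocal time series (488 nm excitation, 505-550 nm emission). R = membrane/mean cytosolic intensity from line profiles; maximum R reported, SD of at least three measurements.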
Target sequence in this assay (P05771 2-671 limits assumed): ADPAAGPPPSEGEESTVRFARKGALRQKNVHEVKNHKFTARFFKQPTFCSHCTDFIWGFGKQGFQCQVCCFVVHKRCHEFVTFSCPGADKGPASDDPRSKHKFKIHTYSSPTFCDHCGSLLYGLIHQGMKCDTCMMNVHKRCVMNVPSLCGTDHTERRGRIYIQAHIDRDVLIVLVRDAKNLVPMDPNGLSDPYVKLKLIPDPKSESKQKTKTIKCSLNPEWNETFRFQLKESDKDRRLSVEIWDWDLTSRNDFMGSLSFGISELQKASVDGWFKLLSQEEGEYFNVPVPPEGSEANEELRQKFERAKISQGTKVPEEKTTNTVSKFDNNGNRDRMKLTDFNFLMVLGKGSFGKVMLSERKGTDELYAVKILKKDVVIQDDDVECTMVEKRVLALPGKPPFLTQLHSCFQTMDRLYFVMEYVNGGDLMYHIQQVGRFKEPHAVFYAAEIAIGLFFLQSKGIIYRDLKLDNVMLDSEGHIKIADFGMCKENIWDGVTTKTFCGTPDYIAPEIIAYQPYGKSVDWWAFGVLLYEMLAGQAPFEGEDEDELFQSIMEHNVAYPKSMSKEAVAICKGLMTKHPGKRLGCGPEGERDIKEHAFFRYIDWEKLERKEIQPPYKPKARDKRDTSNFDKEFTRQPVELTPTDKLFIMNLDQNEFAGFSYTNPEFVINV

Assay [2] concerns the target T1, Protein kinase C beta type. Briefly: Induction of GFP-tagged PKC beta translocation in HeLa cells measured as ratio of fluorescence intensity in plasma membrane to cytosol at 0.5 uM. It counts as cell-based. Put shortly:
as §1
Target sequence in this assay (P05771 2-671 limits assumed): as above

The target in assay [3] is T2, Protein kinase C gamma type (Homo sapiens, UniProt P05129). Briefly: Induction of GFP-tagged PKC gamma translocation in HeLa cells measured as ratio of fluorescence intensity in plasma membrane to cytosol at 10 uM. It is filed as cell-based. The procedure, abridged: as §1
For assay [4], the target named is T2, Protein kinase C gamma type. Briefly: Induction of GFP-tagged PKC gamma translocation in HeLa cells measured as ratio of fluorescence intensity in plasma membrane to cytosol at 1 uM. It counts as cell-based. The procedure, abridged: as §1
The target in assay [5] is T3, Protein kinase C delta type (Homo sapiens, UniProt Q05655). Briefly: Induction of GFP-tagged PKC delta translocation in HeLa cells measured as ratio of fluorescence intensity in plasma membrane to cytosol at 10 uM. It is filed as cell-based. The procedure, abridged:
as §1
Target sequence in this assay (Q05655 whole entry, looked up): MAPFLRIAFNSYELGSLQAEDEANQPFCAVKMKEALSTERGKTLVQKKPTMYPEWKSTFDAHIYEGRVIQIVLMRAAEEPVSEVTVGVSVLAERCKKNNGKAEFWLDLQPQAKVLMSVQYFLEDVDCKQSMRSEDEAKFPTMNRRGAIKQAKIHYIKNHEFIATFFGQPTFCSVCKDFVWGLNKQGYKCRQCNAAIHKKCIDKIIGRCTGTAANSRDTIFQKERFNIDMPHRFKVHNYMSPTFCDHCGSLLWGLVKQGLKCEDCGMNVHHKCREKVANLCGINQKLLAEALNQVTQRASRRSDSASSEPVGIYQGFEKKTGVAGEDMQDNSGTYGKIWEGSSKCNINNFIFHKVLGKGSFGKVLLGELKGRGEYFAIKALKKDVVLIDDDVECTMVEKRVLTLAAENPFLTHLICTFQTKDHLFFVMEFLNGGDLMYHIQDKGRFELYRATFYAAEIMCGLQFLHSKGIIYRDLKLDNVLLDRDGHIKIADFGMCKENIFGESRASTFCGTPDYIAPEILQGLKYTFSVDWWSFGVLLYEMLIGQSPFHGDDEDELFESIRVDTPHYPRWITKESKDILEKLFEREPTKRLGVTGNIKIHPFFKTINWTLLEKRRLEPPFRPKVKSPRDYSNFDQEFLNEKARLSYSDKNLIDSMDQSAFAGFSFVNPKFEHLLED

In assay [6] the target is T3, Protein kinase C delta type. Briefly: Induction of GFP-tagged PKC delta translocation in HeLa cells measured as ratio of fluorescence intensity in plasma membrane to cytosol at 1 uM. It counts as cell-based. Put shortly:
as §1
Target sequence in this assay (Q05655 whole entry, looked up): as above

For assay [7], the target named is T4, Protein kinase C epsilon type (Homo sapiens) (UniProt Q02156).
T4 sequence (whole entry): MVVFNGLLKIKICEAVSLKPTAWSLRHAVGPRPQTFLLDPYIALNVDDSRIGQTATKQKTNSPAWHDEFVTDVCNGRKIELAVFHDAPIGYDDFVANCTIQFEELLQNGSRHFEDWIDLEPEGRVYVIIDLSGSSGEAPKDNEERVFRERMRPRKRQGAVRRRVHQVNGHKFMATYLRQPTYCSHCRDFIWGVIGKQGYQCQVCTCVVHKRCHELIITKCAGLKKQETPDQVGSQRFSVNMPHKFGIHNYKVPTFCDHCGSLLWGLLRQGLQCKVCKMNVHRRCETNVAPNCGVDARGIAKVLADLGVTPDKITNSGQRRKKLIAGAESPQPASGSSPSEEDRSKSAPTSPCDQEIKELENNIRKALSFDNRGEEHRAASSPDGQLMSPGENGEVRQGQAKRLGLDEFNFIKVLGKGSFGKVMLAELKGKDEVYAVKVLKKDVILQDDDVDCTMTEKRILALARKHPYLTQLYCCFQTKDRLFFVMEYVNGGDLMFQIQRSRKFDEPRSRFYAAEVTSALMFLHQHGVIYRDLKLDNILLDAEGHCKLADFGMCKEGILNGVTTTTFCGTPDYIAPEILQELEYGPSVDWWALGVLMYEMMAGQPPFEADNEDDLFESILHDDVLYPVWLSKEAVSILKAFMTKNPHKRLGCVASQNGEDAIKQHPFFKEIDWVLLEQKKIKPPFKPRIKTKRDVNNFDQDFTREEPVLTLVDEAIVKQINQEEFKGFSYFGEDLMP
Briefly: Induction of GFP-tagged PKC epsilon translocation in HeLa cells measured as ratio of fluorescence intensity in plasma membrane to cytosol at 10 uM. It counts as cell-based. The procedure, abridged: as §1

Assay [8] addresses T1, Protein kinase C beta type. Briefly: Induction of GFP-tagged PKC beta translocation in HeLa cells measured as ratio of fluorescence intensity in plasma membrane to cytosol at 10 uM. It is filed as cell-based. Put shortly:
as §1
Target sequence in this assay (P05771 2-671 limits assumed): as the sequence (P05771 2-671 limits assumed) above

In assay [9] the target is T4, Protein kinase C epsilon type (Homo sapiens). Briefly: Induction of GFP-tagged PKC epsilon translocation in HeLa cells measured as ratio of fluorescence intensity in plasma membrane to cytosol at 1 uM. It is filed as cell-based. The procedure, abridged: as §1
The target is the same in assay [10]. Briefly: Induction of GFP-tagged PKC epsilon translocation in HeLa cells measured as ratio of fluorescence intensity in plasma membrane to cytosol at 0.5 uM. It counts as cell-based. The procedure, abridged: as §1
For assay [11], the target named is T5, Protein kinase C eta type (Homo sapiens, UniProt P24723). Briefly: Induction of GFP-tagged PKC eta translocation in HeLa cells measured as ratio of fluorescence intensity in plasma membrane to cytosol at 10 uM. It is filed as cell-based. The procedure, abridged:
as §1

In assay [12] the target is T5, Protein kinase C eta type. Briefly: Induction of GFP-tagged PKC eta translocation in HeLa cells measured as ratio of fluorescence intensity in plasma membrane to cytosol at 1 uM. It counts as cell-based. Put shortly:
as §1

The target in assay [13] is T5, Protein kinase C eta type. Briefly: Induction of GFP-tagged PKC eta translocation in HeLa cells measured as ratio of fluorescence intensity in plasma membrane to cytosol at 0.5 uM. It counts as cell-based. Put shortly: as §1
Assay [14] concerns the target T6, Protein kinase C alpha type (Homo sapiens, UniProt P17252). Briefly: Induction of GFP-tagged PKC alpha translocation in HeLa cells measured as ratio of fluorescence intensity in plasma membrane to cytosol at 10 uM. It is filed as cell-based. Put shortly:
as §1

Assay [15] deals with T6, Protein kinase C alpha type. Briefly: Induction of GFP-tagged PKC alpha translocation in HeLa cells measured as ratio of fluorescence intensity in plasma membrane to cytosol at 1 uM. It counts as cell-based. The procedure, abridged: as §1
For assay [16] the target is unchanged. Briefly: Displacement of [3H]phorbol 12,13-dibutyrate from PKC alpha-C1A.
Assay [17] shares this target. Briefly: Displacement of [3H]phorbol 12,13-dibutyrate from PKC alpha-C1B. Background: In a radioligand displacement assay an active substance lowers the binding of a labelled ligand.
Assay [18] has as its target T1, Protein kinase C beta type. Briefly: Displacement of [3H]phorbol 12,13-dibutyrate from PKC beta-C1A.
Target sequence in this assay (P05771 whole entry, the tested form may be a part): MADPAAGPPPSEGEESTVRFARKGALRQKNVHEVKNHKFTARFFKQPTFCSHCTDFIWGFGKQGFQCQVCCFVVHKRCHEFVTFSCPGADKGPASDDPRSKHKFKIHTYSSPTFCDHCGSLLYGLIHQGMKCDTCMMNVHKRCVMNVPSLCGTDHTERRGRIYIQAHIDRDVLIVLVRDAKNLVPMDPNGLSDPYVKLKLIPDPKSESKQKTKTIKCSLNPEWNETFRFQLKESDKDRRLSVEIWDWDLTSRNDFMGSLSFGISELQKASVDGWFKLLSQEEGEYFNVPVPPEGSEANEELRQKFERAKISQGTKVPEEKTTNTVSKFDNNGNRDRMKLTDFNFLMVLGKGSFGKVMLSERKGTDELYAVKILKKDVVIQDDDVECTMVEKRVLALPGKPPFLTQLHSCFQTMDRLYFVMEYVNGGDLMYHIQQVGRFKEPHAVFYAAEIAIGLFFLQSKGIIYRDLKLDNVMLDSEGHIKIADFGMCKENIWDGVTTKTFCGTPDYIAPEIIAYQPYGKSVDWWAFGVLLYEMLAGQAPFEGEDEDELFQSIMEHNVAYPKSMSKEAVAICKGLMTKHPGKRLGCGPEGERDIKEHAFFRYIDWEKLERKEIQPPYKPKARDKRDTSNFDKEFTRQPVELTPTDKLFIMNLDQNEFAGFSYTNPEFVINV
Assay [19] concerns the target T1, Protein kinase C beta type. Briefly: Displacement of [3H]phorbol 12,13-dibutyrate from PKC beta-C1B.
Target sequence in this assay (P05771 whole entry, the tested form may be a part): as above
The target in assay [20] is T2, Protein kinase C gamma type. Briefly: Displacement of [3H]phorbol 12,13-dibutyrate from PKC gamma-C1A.
Assay [21] has the same target. Briefly: Displacement of [3H]phorbol 12,13-dibutyrate from PKC gamma-C1B.
In assay [22] the target is T3, Protein kinase C delta type. Briefly: Displacement of [3H]phorbol 12,13-dibutyrate from PKC delta-C1A.
Assay [23] has the same target. Briefly: Displacement of [3H]phorbol 12,13-dibutyrate from PKC delta-C1B.
Assay [24] addresses T7, Protein kinase C epsilon type (Homo sapiens, UniProt Q02156).
T7 sequence (Q02156 whole entry): T4 sequence (whole entry)
Briefly: Displacement of [3H]phorbol 12,13-dibutyrate from PKC epsilon-C1A.

The target of assay [25] is T7, Protein kinase C epsilon type. Briefly: Displacement of [3H]phorbol 12,13-dibutyrate from PKC epsilon-C1B.
Assay [26] concerns the target T5, Protein kinase C eta type. Briefly: Displacement of [3H]phorbol 12,13-dibutyrate from PKC eta-C1A.
For assay [27], the target named is T5, Protein kinase C eta type. Briefly: Displacement of [3H]phorbol 12,13-dibutyrate from PKC eta-C1B.
The target of assay [28] is Protein kinase C theta type (Homo sapiens, UniProt Q04759). Briefly: Displacement of [3H]phorbol 12,13-dibutyrate from PKC theta-C1B.

T5 sequence (P24723 whole entry): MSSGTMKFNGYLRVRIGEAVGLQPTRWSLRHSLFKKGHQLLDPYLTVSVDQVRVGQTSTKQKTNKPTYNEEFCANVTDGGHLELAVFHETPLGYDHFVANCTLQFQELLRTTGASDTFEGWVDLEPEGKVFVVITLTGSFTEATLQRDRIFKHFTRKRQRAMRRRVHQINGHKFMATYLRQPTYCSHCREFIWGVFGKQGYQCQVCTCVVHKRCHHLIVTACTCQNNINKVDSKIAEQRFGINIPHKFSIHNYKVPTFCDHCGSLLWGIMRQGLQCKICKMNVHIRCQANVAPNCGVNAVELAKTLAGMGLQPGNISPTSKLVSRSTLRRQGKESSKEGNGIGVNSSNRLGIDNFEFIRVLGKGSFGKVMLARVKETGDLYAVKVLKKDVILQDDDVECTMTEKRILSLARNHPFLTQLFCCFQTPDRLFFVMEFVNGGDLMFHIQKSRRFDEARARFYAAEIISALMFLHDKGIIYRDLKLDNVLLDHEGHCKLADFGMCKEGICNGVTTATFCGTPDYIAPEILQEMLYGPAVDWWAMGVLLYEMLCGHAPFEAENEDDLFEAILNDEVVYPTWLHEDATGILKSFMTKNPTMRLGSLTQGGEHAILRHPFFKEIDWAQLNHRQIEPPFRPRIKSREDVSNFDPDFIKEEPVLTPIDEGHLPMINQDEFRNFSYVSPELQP

`CCCCCCN1C[C@H]2C[C@@H](CO)NC(=O)[C@H](C(C)C)N(C)c3cccc1c32`: the Ratio amounted to 2.39 in assay [1]; 0.95 in [2]; 1.53 in assay [3]; 0.96 in [4]; 2.41 in assay [5]; 0.9 in assay [6]. Further, the Ratio came to 4.29 in [7]; 2.38 in assay [8]; 2.73 in assay [9]; 2.42 in assay [10]; 1.92 in assay [11]; 1.84 in [12]. Further, the figures for the Ratio in [13], in assay [14] and in [15] were 1.01, 1.79 and 0.97, respectively.

As a reminder, the Ki is a dissociation constant, usually derived from enzyme kinetics or from competition with a known ligand. Higher therefore signals a looser hold on the target. For `CCCCCCCCc1cccc2c1CC[C@@H](CO)NC(=O)[C@H](C(C)C)N2C`, the Ratio stood at 0.97 in [3]; 0.95 in assay [5]; 1.96 in [7]; 0.97 in [8]; 1.66 in assay [9]; 1.65 in assay [10]. For the same molecule, the Ratio in assay [11] stood at 1.72; in assay [12], 1.46; in [13], 0.97; in [14] it was 0.98. Also, the Ki in assay [16] is > 10 µM; in [17], > 10 µM; in assay [18], > 10 µM; in [19], > 10 µM; in assay [20], > 10 µM; in [21], 5.2 µM. The Ki is > 10 µM in [22]; 0.216 µM in assay [23]; > 10 µM in assay [24]; 0.51 µM in [25]; > 10 µM in assay [26]; 0.144 µM in assay [27]. In assay [28], this molecule yielded a Ki of 0.29 µM.
